Measured values taken from ChEMBL document CHEMBL3351669, “Oxidized derivatives of macroline, sarpagine, and pleiocarpamine alkaloids from Alstonia angustifolia” (J Nat Prod, 2014).

Legend:
Format in all cases: functional, cell-based
KB = experiment: Cytotoxicity against vincristine-sensitive human KB cells
How it was run: (§1)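 Alkaloids tested alone, without vincristine, in parallel on vincristine-sensitive KB and vincristine-resistant KB/VJ300 cells. IC50 determined, in μg/mL.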

[1] = Cytotoxicity against vincristine-resistant human KB/VJ300 cells; how it was run: as §1
[2] = Cytotoxicity against multi-drug resistant human KB/VJ300 cells in presence of 0.1 ug/ml vincristine
How it was run: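 Multidrug-resistance reversal test in vincristine-resistant KB/VJ300 cells. Test alkaloid is co-applied with vincristine at 0.1 μg/mL (0.12 μM). The IC50 of the test alkaloid is determined under this co-treatment, in μg/mL.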

| Structure (SMILES) | IC50 (KB) [µg/mL] | IC50 [1] [µg/mL] | IC50 [2] [µM] |
| --- | --- | --- | --- |
| C[C@H]1OC[C@@H]2[C@H]3C[C@H]4c5c(c6ccccc6n5C)C[C@@H]2[N+]4(C)[C@H](O)[C@H]31 | > 25 | > 25 | – |
| CC(=O)C1=COC[C@H]2[C@@H]3C[C@]4(C(=O)N(C)c5ccccc54)[C@H](C[C@@H]12)N3 | > 25 | > 25 | – |
| C[C@@H]1OC[C@@H]2[C@@H](C[C@H]3c4[nH]c5ccccc5c4C[C@@H]2N3C)[C@H]1CO | > 25 | > 25 | – |
| C/C=C1/CN2CC(=O)c3c4n(c5ccccc35)[C@H](C(=O)OC)[C@H]1C[C@@H]42 | > 25 | > 25 | – |
| CC1=C(C=O)[C@@H]2C[C@H]3c4c(c5ccccc5n4C)C[C@@H]([C@@H]2CO1)N3C [ALSTONERINAL] | > 25 | > 25 | – |
| COc1ccc2c(c1)c1c(n2C)[C@@H]2C[C@H]3[C@@H](CO)[C@H](C)OC[C@H]3[C@H](C1)N2C | > 25 | > 25 | – |
| COc1ccc2c(c1)c1c(n2C)[C@@H]2C[C@H]3C(=O)OC[C@H]3[C@H](C1)N2C | > 25 | > 25 | – |
| C[C@@H]1OC[C@@H]2[C@@H](C[C@H]3c4c(c5ccccc5n4C)C[C@@H]2N3C)[C@@H]1C=O [Talcarpine] | > 25 | > 25 | – |
| C/C=C1/CN2CC[C@@]3(O)c4ccccc4N4[C@H](C(=O)OC)[C@H]1C[C@H]2[C@@H]43 | > 25 | > 25 | – |
| C/C=C1\C(=O)OC[C@H]2[C@@H]3Cc4c(n(C)c5ccccc45)[C@H](C[C@@H]12)N3 | > 25 | > 25 | – |
| CC(=O)C[C@@H]1C[C@@H]2N3[C@@H](C)OC[C@H]1[C@@H]3C[C@]21C(=O)N(C)c2ccccc21 | > 25 | > 25 | – |
| C[C@@H]1OC[C@@H]2[C@H]3C[C@H]4c5c(c6ccccc6n5C)C[C@@H]2N4[C@H](O)[C@H]31 | > 25 | > 25 | 40 |
| CC(=O)C1=COC[C@@H]2[C@H]1C[C@H]1c3c(c4ccccc4n3C)C[C@@H]2N1C [ALSTONERINE] | > 25 | > 25 | 10 |
| C[C@@H]1OC[C@@H]2[C@@H](C[C@H]3c4[nH]c5ccccc5c4C[C@@H]2N3C)[C@@H]1CO | > 25 | > 25 | – |
| C[C@H](O)C[C@@H]1C[C@@H]2N[C@@H](C[C@@]23C(=O)N(C)c2ccccc23)[C@@H]1CO | > 25 | > 25 | – |
| CC(=O)C[C@@H]1C[C@H]2c3c(c4ccccc4n3C)C[C@@H]([C@@H]1CO)N2C | > 25 | > 25 | – |
| CN1[C@H]2C[C@@H]3[C@@H](CO[C@@]4(C)OC(=O)C[C@@H]34)[C@@H]1Cc1c2n(C)c2ccccc12 | > 25 | > 25 | – |
| C[C@H]1OC[C@@H]2[C@@H](C[C@H]3c4c(c5ccccc5n4C)C[C@@H]2N3C)[C@@H]1C=O | > 25 | > 25 | – |
| C[C@H](O)C1=CN2[C@H]3C[C@H]1[C@@H](CO)[C@@H]2Cc1c3n(C)c2ccccc12 | > 25 | > 25 | – |
| C/C=C1/CN2[C@H]3C[C@H]1C(CO)[C@@H]2Cc1c3[nH]c2ccccc12 (some centres not stated) | > 25 | > 25 | – |
| C[C@@H]1OC[C@@H]2[C@@H](C[C@@H]3N[C@H]2Cc2c3n(C)c3ccccc23)[C@H]1CO | > 25 | > 25 | – |

| Structure (SMILES) | IC50 (KB) [µg/mL] | IC50 [1] [µg/mL] | IC50 [2] [µM] |
| --- | --- | --- | --- |
| CC(O)C[C@@H]1C[C@@H]2N3COC[C@H]1[C@@H]3C[C@]21C(=O)Nc2ccccc21 (some centres not stated) | > 25 | > 25 | – |
| C/C=C1\C(=O)OC[C@H]2[C@@H]3Cc4c(n(C)c5ccc(OC)cc45)[C@H](C[C@@H]12)N3 | > 25 | > 25 | 40 |
| CC(O)C[C@@H]1C[C@@H]2N[C@@H](C[C@]23C(=O)N(C)c2ccccc23)[C@@H]1CO (some centres not stated) | > 25 | > 25 | – |
| C[C@H](O)C1=CN2[C@H]3C[C@H]1[C@@H](CO)[C@@H]2C[C@@]31C(=O)N(C)c2ccccc21 | > 25 | > 25 | – |
| CC(=O)C1=COC[C@@H]2[C@H]1C[C@H]1c3[nH]c4ccccc4c3C[C@@H]2N1C | > 25 | > 25 | – |
| C/C=C1/CN2CCc3c4n(c5ccccc35)[C@H](C(=O)OC)[C@H]1C[C@@H]42 | > 25 | > 25 | 40 |
| C[C@@H]1OC[C@@H]2[C@@H](C[C@H]3c4c(c5ccccc5n4C)C[C@@H]2N3C)[C@H]1CO [MACROCARPINE B] | > 25 | > 25 | – |
| CC(=O)C1=COC[C@H]2[C@@H]3C[C@]4(C(=O)Nc5ccccc54)[C@H](C[C@@H]12)N3 | > 25 | > 25 | – |
| CC(=O)C(CC(=O)O)[C@@H]1C[C@H]2c3c(c4ccccc4n3C)C[C@@H]([C@@H]1CO)N2C (some centres not stated) | > 25 | > 25 | – |
| CC(=O)O[C@@H]1[C@@H]2[C@@H]3C[C@H]4c5c(c6ccccc6n5C)C[C@@H]([C@@H]3CO[C@H]2C)N14 | > 25 | > 25 | 40 |
| C/C=C1/CN2CC[C@]3(O)c4ccccc4N4[C@H](C(=O)OC)[C@H]1C[C@H]2[C@@H]43 | > 25 | > 25 | – |
| C/C=C1/CN2[C@H]3C[C@H]1C(CO)[C@@H]2C[C@]31Nc2ccccc2C1=O (some centres not stated) | > 25 | > 25 | – |
| C[C@@H]1OC[C@@H]2[C@H]3C[C@@H]4N([C@H](O)C13)[C@H]2C[C@@]41C(=O)N(C)c2ccccc21 | > 25 | > 25 | – |
| C[C@@H]1OC[C@@H]2[C@@H](C[C@@H]3N[C@H]2Cc2c3n(C)c3ccccc23)[C@@H]1CO | > 25 | > 25 | – |
| CN1[C@H]2C[C@H]3C(=O)OC[C@H]3[C@@H]1Cc1c2n(C)c2ccccc12 | > 25 | > 25 | – |
| C[C@@H]1OC[C@@H]2[C@@H](C[C@H]3c4c(c5ccccc5n4C)C[C@@H]2N3C)[C@@H]1CO | > 25 | > 25 | – |
| CC1=C(C=O)[C@@H]2C[C@H]3c4[nH]c5ccccc5c4C[C@@H]([C@@H]2CO1)N3C | > 25 | > 25 | – |
| CC(O)C[C@@H]1C[C@@H]2N3COC[C@H]1[C@@H]3C[C@]21C(=O)N(C)c2ccccc21 (some centres not stated) | > 25 | > 25 | – |
| C[C@H](O)C[C@H]1C[C@@H]2N3COC[C@@H]1[C@@H]3CC21C(=O)N(C)c2ccccc21 (some centres not stated) | > 25 | > 25 | – |
| C[C@H](O)C[C@@H]1C[C@@H]2N[C@@H](C[C@@]23C(=O)Nc2ccccc23)[C@@H]1CO | > 25 | > 25 | – |
